Data published in ChEMBL document CHEMBL3124820, “Design, synthesis and biological evaluation of hetero-aromatic moieties substituted pyrrole-2-carbonitrile derivatives as dipeptidyl peptidase IV inhibitors” (Eur J Med Chem, 2014).

Experiments:
Mus musculus [1] = test: Antidiabetic activity in C57BKS db/db mouse assessed as blood glucose level at 15 mg/kg/day administered for 5 weeks followed by glucose challenge at 6 hrs starvation of post last dose measured at 60 mins by OGTT (reference value: 30.2 +/- 1.5 mmol/L); type: functional
Method in brief: (§1)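 C57BKS db/db mice received 5, 15 or 50 mg/kg/day for 5 weeks. Vehicle was 0.5% methylcellulose at 10 mL/kg/day. In week 5, mice were fasted 6 h and given an oral glucose load of 1.5 g/kg, then blood glucose was recorded over the glucose tolerance test. Data are mean ± SE, compared with Student's t-test.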

Mus musculus [2] = test: Antidiabetic activity in C57BKS db/db mouse assessed as blood glucose level at 15 mg/kg/day administered for 5 weeks followed by glucose challenge at 6 hrs starvation of post last dose measured at 120 mins by OGTT (reference value: 28.1 +/- 1.3 mmol/L); type: functional; method in brief: as §1
Mus musculus [3] = test: Antidiabetic activity in C57BKS db/db mouse assessed as blood glucose level at 15 mg/kg/day administered for 5 weeks followed by glucose challenge at 6 hrs starvation of post last dose measured at 30 mins by OGTT (reference value: 46.6 +/- 2.2 mmol/L); type: functional; method in brief: as §1
Mus musculus [4] = test: Antidiabetic activity in ICR mouse assessed as decrease in blood glucose AUC (0 to 120 mins) at 30 mg/kg administered for 30 mins prior to glucose challenge measured after 4 hrs by OGTT relative to vehicle-treated control; type: functional; set-up: scale not given: the % may be the effect or the level left
Method in brief: (§2)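 ICR mice were fasted 16 h and given one dose in 0.5% methylcellulose vehicle (10 mL/kg). An oral glucose load of 2.5 g/kg followed; methods state 30 min after dosing, the figure legend 4 h.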

Mus musculus [5] = test: Antidiabetic activity in C57BKS db/db mouse assessed as blood glucose level at 15 mg/kg/day administered for 5 weeks followed by glucose challenge at 6 hrs starvation of post last dose measured at 90 mins by OGTT (reference value: 27.2 +/- 1.3 mmol/L); type: functional; method in brief: as §1
Mus musculus [6] = test: Antidiabetic activity in C57BKS db/db mouse assessed as blood glucose level at 15 mg/kg/day administered for 5 weeks followed by glucose challenge at 6 hrs starvation of post last dose measured immediately by OGTT (reference value: 25 +/- 1.2 mmol/L); type: functional; method in brief: as §1
Dipeptidyl peptidase 8 = Dipeptidyl peptidase 8 (Homo sapiens, UniProt Q6V1X1); test: Inhibition of recombinant his6-tagged DPP8 (unknown origin) expressed in baculovirus expression system using Ala-pro-AMC as substrate by fluorometric analysis
Dipeptidyl peptidase 9 = Dipeptidyl peptidase 9 (Homo sapiens, UniProt Q86TI2); test: Inhibition of recombinant his6-tagged DPP9 (unknown origin) expressed in baculovirus expression system using Ala-pro-AMC as substrate by fluorometric analysis
Cytochrome P450 3A4 = Cytochrome P450 3A4 (Homo sapiens, UniProt P08684); test: Inhibition of CYP3A4 (unknown origin); type: ADME
[7] = Tmax in Sprague-Dawley rat at 20 mg/kg, po; type: ADME, organism-based; set-up: dose 20 mg/kg, route oral; details: in vivo
Method in brief: (§3)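 Sprague-Dawley rats were dosed orally or intravenously, and blood was sampled after dosing. Plasma was separated by centrifugation and deproteinized with methanol containing an internal standard. The supernatant was diluted with methanol, centrifuged again and quantified by LC/MS/MS.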

[8] = AUC (0 to infinity) in Sprague-Dawley rat at 5 mg/kg, iv; type: ADME, organism-based; set-up: time infinity, dose 5 mg/kg, route intravenous; details: plasma; method in brief: as §3
[9] = Cmax in Sprague-Dawley rat at 20 mg/kg, po; type: ADME, organism-based; set-up: dose 20 mg/kg, route oral; details: in vivo; method in brief: as §3
Mus musculus [10] = test: Antidiabetic activity in ICR mouse assessed as decrease in blood glucose AUC (0 to 120 mins) at 15 mg/kg administered for 30 mins prior to glucose challenge measured after 4 hrs by OGTT relative to vehicle-treated control; type: functional; set-up: scale not given: the % may be the effect or the level left; method in brief: as §2
[11] = Oral bioavailability in Sprague-Dawley rat at 20 mg/kg; type: ADME, organism-based; details: in vivo; method in brief: as §3
Mus musculus [12] = test: Antidiabetic activity in ICR mouse assessed as decrease in blood glucose AUC (0 to 120 mins) administered for 30 mins prior to glucose challenge measured after 4 hrs by OGTT; type: functional, organism-based
Method in brief: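 ICR mice fasted 16 h, then given a single dose of 15 or 50 mg/kg; vehicle 0.5% methylcellulose (10 mL/kg), LAF237 30 mg/kg as positive control. Oral glucose 2.5 g/kg given 30 min after dosing (legend says 4 h). Blood glucose read at 0, 15, 30, 60, 90, 120 min for AUC0–120. Mean ± SE, n = 10; Student's t-test.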

[13] = Apparent clearance in Sprague-Dawley rat at 5 mg/kg, iv; type: ADME, organism-based; set-up: dose 5 mg/kg, route intravenous; details: in vivo, read-out: CL(app) (converted); method in brief: as §3
[14] = AUC (0 to t) in Sprague-Dawley rat at 5 mg/kg, iv; type: ADME, organism-based; set-up: dose 5 mg/kg, route intravenous; details: plasma; method in brief: as §3
[15] = Mean residence time in Sprague-Dawley rat at 20 mg/kg, po; type: ADME, organism-based; set-up: dose 20 mg/kg, route oral; details: in vivo; method in brief: as §3
[16] = Half life in Sprague-Dawley rat at 5 mg/kg, iv; type: ADME, organism-based; set-up: dose 5 mg/kg, route intravenous; details: in vivo; method in brief: as §3
[17] = Tmax in Sprague-Dawley rat at 5 mg/kg, iv; type: ADME, organism-based; set-up: dose 5 mg/kg, route intravenous; details: in vivo; method in brief: as §3
[18] = AUC (0 to t) in Sprague-Dawley rat at 20 mg/kg, po; type: ADME, organism-based; set-up: dose 20 mg/kg, route oral; details: plasma; method in brief: as §3
Mus musculus [19] = test: Antidiabetic activity in ICR mouse assessed as decrease in blood glucose AUC (0 to 120 mins) at 50 mg/kg administered for 30 mins prior to glucose challenge measured after 4 hrs by OGTT relative to vehicle-treated control; type: functional; set-up: scale not given: the % may be the effect or the level left; method in brief: as §2
[20] = Cmax in Sprague-Dawley rat at 5 mg/kg, iv; type: ADME, organism-based; set-up: dose 5 mg/kg, route intravenous; details: in vivo; method in brief: as §3
[21] = Half life in Sprague-Dawley rat at 20 mg/kg, po; type: ADME, organism-based; set-up: dose 20 mg/kg, route oral; details: in vivo; method in brief: as §3
CYP2C9 = CYP2C9 (Homo sapiens, UniProt P11712); test: Inhibition of CYP2C9 (unknown origin) at 100 uM relative to control; type: ADME
[22] = AUC (0 to infinity) in Sprague-Dawley rat at 20 mg/kg, po; type: ADME, organism-based; set-up: time infinity, dose 20 mg/kg, route oral; details: plasma; method in brief: as §3
[23] = Mean residence time in Sprague-Dawley rat at 5 mg/kg, iv; type: ADME, organism-based; set-up: dose 5 mg/kg, route intravenous; details: in vivo; method in brief: as §3

Sequence of Dipeptidyl peptidase 9 (Q86TI2 whole entry): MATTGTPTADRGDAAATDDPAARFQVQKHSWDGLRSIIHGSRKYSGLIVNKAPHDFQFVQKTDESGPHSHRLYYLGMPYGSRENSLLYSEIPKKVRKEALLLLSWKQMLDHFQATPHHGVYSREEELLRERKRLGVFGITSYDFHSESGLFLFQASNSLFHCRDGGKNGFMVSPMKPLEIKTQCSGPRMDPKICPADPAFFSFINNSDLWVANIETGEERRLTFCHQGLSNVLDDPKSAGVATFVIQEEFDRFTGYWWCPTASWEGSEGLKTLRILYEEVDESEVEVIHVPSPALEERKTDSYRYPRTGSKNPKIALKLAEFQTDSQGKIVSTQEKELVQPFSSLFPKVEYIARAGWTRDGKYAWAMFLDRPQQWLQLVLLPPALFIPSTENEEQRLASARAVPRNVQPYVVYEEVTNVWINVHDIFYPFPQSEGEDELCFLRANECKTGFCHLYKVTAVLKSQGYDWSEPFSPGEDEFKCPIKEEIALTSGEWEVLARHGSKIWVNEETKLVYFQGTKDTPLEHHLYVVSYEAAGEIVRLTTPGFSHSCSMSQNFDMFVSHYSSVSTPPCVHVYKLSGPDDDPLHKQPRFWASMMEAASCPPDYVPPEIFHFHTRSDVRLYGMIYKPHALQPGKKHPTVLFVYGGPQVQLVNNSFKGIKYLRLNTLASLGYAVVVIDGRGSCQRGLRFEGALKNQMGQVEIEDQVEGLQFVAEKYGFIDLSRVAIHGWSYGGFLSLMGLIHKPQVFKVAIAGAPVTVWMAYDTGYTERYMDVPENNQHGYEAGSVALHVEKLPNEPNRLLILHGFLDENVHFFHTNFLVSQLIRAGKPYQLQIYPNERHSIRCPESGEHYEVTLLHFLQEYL
Sequence of CYP2C9 (P11712 whole entry): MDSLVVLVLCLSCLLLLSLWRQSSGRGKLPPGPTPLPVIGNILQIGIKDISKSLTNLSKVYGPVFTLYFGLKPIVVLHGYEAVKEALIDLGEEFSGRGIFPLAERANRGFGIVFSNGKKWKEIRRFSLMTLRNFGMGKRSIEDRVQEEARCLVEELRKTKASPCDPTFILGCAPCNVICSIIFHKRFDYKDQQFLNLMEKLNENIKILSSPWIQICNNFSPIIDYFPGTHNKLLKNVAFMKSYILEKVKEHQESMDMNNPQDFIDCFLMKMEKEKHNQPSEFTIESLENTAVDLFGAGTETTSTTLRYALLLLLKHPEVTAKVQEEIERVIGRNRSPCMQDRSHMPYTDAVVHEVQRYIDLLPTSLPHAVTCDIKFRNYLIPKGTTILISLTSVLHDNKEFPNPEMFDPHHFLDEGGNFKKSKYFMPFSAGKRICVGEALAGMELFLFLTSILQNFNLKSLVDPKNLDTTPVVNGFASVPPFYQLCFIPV
Sequence of Cytochrome P450 3A4 (P08684 whole entry): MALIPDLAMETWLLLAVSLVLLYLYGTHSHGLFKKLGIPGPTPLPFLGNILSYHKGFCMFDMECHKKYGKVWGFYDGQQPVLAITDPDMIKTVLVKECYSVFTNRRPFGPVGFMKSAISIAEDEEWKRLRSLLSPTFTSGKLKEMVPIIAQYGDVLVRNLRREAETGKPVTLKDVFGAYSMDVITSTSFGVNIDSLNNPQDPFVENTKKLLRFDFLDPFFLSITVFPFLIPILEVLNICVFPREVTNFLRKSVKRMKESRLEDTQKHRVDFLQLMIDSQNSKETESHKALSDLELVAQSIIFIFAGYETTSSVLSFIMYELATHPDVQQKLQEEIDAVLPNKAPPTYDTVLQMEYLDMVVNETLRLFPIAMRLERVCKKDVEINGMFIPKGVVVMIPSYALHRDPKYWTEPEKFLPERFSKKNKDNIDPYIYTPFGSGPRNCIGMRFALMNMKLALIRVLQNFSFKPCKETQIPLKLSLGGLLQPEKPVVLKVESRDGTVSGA
Sequence of Dipeptidyl peptidase 8 (Q6V1X1 whole entry): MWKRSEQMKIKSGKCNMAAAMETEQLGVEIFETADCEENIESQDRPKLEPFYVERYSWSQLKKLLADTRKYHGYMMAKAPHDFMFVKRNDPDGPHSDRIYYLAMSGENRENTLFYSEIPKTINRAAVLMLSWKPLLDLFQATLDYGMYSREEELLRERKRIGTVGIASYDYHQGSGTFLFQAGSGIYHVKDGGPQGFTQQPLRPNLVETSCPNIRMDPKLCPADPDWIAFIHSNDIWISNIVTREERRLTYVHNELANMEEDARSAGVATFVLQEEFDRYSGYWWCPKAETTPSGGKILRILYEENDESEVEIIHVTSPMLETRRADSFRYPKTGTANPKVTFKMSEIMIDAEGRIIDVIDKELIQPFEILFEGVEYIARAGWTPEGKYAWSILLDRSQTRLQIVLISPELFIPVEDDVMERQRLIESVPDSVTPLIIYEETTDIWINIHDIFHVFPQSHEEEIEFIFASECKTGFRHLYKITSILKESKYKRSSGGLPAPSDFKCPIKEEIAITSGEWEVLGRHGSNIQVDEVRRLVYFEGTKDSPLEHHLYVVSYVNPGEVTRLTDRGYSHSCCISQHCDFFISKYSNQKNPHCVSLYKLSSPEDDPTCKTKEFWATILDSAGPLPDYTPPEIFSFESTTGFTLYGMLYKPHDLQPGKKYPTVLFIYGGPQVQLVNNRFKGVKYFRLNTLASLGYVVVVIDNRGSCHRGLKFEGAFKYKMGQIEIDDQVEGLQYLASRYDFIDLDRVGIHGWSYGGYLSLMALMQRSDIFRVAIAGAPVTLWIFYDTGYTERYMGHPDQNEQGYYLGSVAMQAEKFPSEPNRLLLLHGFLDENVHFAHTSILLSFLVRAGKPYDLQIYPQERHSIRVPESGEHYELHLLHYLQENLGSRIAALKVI

## N#C[C@@H]1CCCN1C(=O)CNC12CC3CC(CC(O)(C3)C1)C2 [VILDAGLIPTIN]
Mus musculus [1]
  Activity: 21 mmol/L
Mus musculus [2]
  Activity: 21.4 mmol/L
Mus musculus [3]
  Activity: 31.3 mmol/L
Mus musculus [4]
  Activity: 19.9%
Mus musculus [5]
  Activity: 20.7 mmol/L
Mus musculus [6]
  Activity: 17.9 mmol/L

## N#C[C@@H]1CCCN1C(=O)[C@@H](N)Cc1ccccn1
Dipeptidyl peptidase 8
  IC50: 125 µM
Dipeptidyl peptidase 9
  IC50: 144 µM

## N#C[C@@H]1C[C@H](F)CN1C(=O)[C@@H](N)Cc1cc2c(cc1Br)OCO2
Cytochrome P450 3A4
  IC50: 2.2 µM
[7]
  Tmax: 18 min
[8]
  AUC(0-inf): 1920 ng·h/mL
[9]
  Cmax: 2200 ng/mL
Mus musculus [10]
  Activity: 12.2%
[11]
  bioavailability: 16.8%
Mus musculus [12]
  Activity: Dose-dependent effect
[13]
  clearance: 43.5 mL/min/kg
[14]
  AUC(0-t): 1920 ng·h/mL
[15]
  MRT: 189 min
[16]
  half-life: 37.8 min
[17]
  Tmax: 18 min
[18]
  AUC(0-t): 1290 ng·h/mL
Mus musculus [19]
  Activity: 23.6%
[20]
  Cmax: 2030 ng/mL
[21]
  half-life: 218 min
CYP2C9
  inhibition at 100 µM: -20.3%
[22]
  AUC(0-inf): 1580 ng·h/mL
[23]
  MRT: 33 min
